# Compounds with a hit are over-represented: about 4.3% of the library has one in this group of screens.
# ALR inh: blocks human ALR sulfhydryl oxidase activity. 290,000 compounds, 3.8% hits. AID 485317. purified ALR, DTT oxidation, H2O2 HRP-luminol luminescence. inhibition, % (test concentration not listed). P55789;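 active means mean replicate inhibition above about 79%, with every replicate also reaching it, limit read from the data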
# Target sequence (P55789 whole entry, looked up): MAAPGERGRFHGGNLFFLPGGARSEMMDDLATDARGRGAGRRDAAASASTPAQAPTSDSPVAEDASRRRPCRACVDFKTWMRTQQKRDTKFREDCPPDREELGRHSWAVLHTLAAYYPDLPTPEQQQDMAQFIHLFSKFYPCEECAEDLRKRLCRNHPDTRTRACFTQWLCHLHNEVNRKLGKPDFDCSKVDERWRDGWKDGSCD
# UBC9 SUMO inh: SUMOylation inhibition; P63279; HTRF SUMOylation assay, SAE1/SAE2 + UBC9, in vitro; inhibition, % at 35 µM; 290,000 compounds, 0.36% hits; AID 2006; in the data active means inhibition above about 50%, passing the limit was not always enough
# Target sequence (P63279 whole entry, looked up): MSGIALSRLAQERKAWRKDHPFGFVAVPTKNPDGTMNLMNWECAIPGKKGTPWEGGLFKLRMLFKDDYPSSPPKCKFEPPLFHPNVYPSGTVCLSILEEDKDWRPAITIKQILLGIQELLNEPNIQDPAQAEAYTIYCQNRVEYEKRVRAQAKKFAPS
# Rin1 Abl inh: blocks binding of human Rin1 to Abl; 360,000 compounds, 0.4% hits; TR-FRET Rin1/Abl binding, biochemical; AID 588664; inhibition, % at 7.35 µM; P00519+Q13671; in the data active means inhibition above about 5%, passing the limit was not always enough
# PREPL inhibitor: human PREPL enzyme inhibition. Q4J6C6. recombinant PREPL, fluorescence polarization activity-based probe. inhibition, % at 5.96 µM. 320,000 compounds, 0.68% hits. AID 2751; in the data active means inhibition above about 43%;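 further: 0% = enzyme with DMSO and 100% = wells lacking enzyme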
# UBC13 inh: human UBC13 polyubiquitination inhibition; P61088; UBC13 polyubiquitin chain formation, TR-FRET; inhibition, % at 20 µM; 330,000 compounds, 0.47% hits; AID 485273; in the data active means inhibition above about 45%, passing the limit was not always enough
# RBBP9 inh: inhibitors of human serine hydrolase RBBP9; O75884; inhibition, % at 7.94 µM; recombinant RBBP9, FP-Rh probe fluorescence polarization; 220,000 compounds, 0.2% hits; AID 1515;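 active means inhibition above the campaign mean of all tested compounds plus 3 SD, cut at about 14% in these data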;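 further: plate controls were DMSO wells with RBBP9 for no effect and wells lacking RBBP9 protein for full effect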
#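 Test system: recombinant human RBBP9. Quantity: 2.5 µM RBBP9 dispensing solution, before mixing. Detection: FP readout at 525/598 nm. Reagent: Serine-hydrolase probe FP-Rh, 375 nM pre-mixing. Measure: % inhibition. Control set: DMSO-treated enzyme wells and wells lacking RBBP9. Buffer or medium: Tris-NaCl-Pluronic buffer, pH 8.0. Times: preincubation 30 min plus labeling 45 min at 25 °C.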
# Rin1-Abl confirm: confirmation of inhibitors of human Rin1-Abl interaction. shares compounds with Rin1 Abl inh. TR-FRET Rin1-Abl binding, purified proteins. inhibition, % at 7.35 µM. 1,300 compounds, 49% hits. AID 602124
# GFP quench: GFP fluorescence interference artifact; shares compounds with Rin1 Abl inh; inhibitors/quenchers counterscreen; inhibition, % at 6.75 µM; 1,300 compounds, 8.5% hits;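 further: ABL1-eGFP fusion protein alone without its partner RIN1-SBP; 0% = protein with vehicle and 100% = wells lacking protein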
# GFP quench dose: quenches GFP in dose response, Rin1-Abl counter-screen; shares compounds with Rin1 Abl inh; GFP fluorescence interference/quenching counterscreen; IC50, µM; 230 tested, under 10 active; AID 602182; call rule not given here;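 further: ABL1-eGFP fusion protein alone without its RIN1 binding partner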
# Starred values were filed as active, the others as inactive; · = not tested or not shown. Unless noted, no stated cut-off is given here; in the data, active means inhibition above about 6.5%; inactive means the rest.
SMILES,ALR inh,UBC9 SUMO inh,Rin1 Abl inh,PREPL inhibitor,UBC13 inh,RBBP9 inh,Rin1-Abl confirm,GFP quench,others
O=S(=O)(c1ccc2c(c1)oc1ccccc12)N1CCOCC1,-0.3,-10.2,8.5*,-21.1,-7.6,-1.5,-1.0,0.9,
CCOC(=O)C1(Cc2ccc(OC)cc2)CCN(C(=O)CN2CCCCC2=O)CC1,-6.4,-3.1,9.9*,8.8,-3.9,1.6,0.9,-2.0,
CCCCN1C(=N)N([C@@H](C)CN2CCC[C@H]2CN2C(N)=NC[C@H]2C(C)C)C[C@H]1[C@H](C)CC,4.2,·,0.3,39.8,4.5,·,·,·,
CCOc1ccc(CN(C)C(=O)CCNC(=O)c2ccco2)cc1,-4.1,·,8.6*,9.8,-1.8,·,-1.2,1.1,
CN(CCc1ccccc1)C(=O)c1ccc(NC(=O)Cc2ccc(NC(=O)C3CCN(S(=O)(=O)c4cccc([N+](=O)[O-])c4)CC3)cc2)cc1,·,·,0.1,·,·,·,·,·,
Cc1ccc(S(=O)(=O)NC(C(=O)N2CCN(S(=O)(=O)c3cccc(F)c3)CC2)C(C)C)cc1 (centres undefined),·,·,-2.8,·,-2.3,·,·,·,
Cc1ccc(NC(=O)CSc2nc3c(c(=O)n(C)c(=O)n3C)n2C)cc1,-4.8,-3.9,6.8*,-11.3,1.8,·,0.5,-3.9,
CCCCOc1ccc(C(C)NC(=O)CCS(=O)(=O)Cc2ccc(C)cc2)cc1 (centres undefined),-6.8,-16.4,4.4*,-2.8,9.9,-5.5,-7.0,0.4,
O=C(CCc1nc2ccccc2s1)NC1CCOC1=O (centres undefined),40.7,-24.3,-0.3,4.4,2.6,-8.9,·,·,
Cc1cc(NC(=O)c2cccc(Cl)c2)n[nH]1,·,·,0.0,-1.9,-0.4,·,·,·,
COCCN1C(=O)c2ccccc2C1c1nc2ccccc2[nH]1 (centres undefined),·,·,2.9,·,·,·,·,·,
O=C(O)CC(CCc1ccccc1)OC1OC(CO)C(O)C(O)C1O (centres undefined),47.2,38.7,30.2*,15.5,3.3,·,25.7*,3.3,GFP quench dose=>67.5
COc1cccc(/C=C/C(=O)NCc2cn3cc(Cl)ccc3n2)c1,·,27.9,5.2*,-12.2,-0.1,2.0,1.5,-1.5,
CCOC(=O)C1CCCN(CC(O)COCc2ccc3c(c2)OCO3)C1 (centres undefined),-0.8,-7.0,6.4*,-5.6,-4.6,-2.8,-1.0,-0.3,
N=C(N)c1ccc(N=Nc2c(O)ccc3c2[nH]c2ccccc23)cc1,·,·,21.9*,·,·,·,23.8*,20.2*,
O=C(C1CC(=O)N(c2ccc3c(c2)OCCO3)C1)N1CCN(c2ccccc2)CC1 (centres undefined),·,7.3,1.1,33.4,1.8,-11.5,·,·,
O=C1N(Cc2cccc(Cl)c2)C[C@@H]2C[C@@H](c3ccc4nonc4c3)N3CCC[C@@]123,-4.9,-12.5,0.8,8.9,5.4,-12.1,·,·,
O=C(Nc1ccncc1)c1cc(S(=O)(=O)N2CCCC2)ccc1Cl,-18.0,·,2.4,14.2,16.6,·,·,·,
CCN(CC)c1ccc(/C=C2\C(=O)N(c3nnc(C)c(=O)[nH]3)N=C2C)cc1,26.5,-28.3,3.6,-6.7,-149.9,2.5,·,·,
CCCC(=O)Nc1ccc(N2CCN(C(=O)c3cc4ccccc4o3)CC2)cc1,-9.1,7.0,11.1*,12.6,7.2,·,8.1*,1.0,
O=C(O)CCC(=O)OCCN(Cc1ccc(Oc2ccc([N+](=O)[O-])cc2)cc1)C(=O)C(Cl)Cl,·,·,-0.6,·,·,·,·,·,
O=C(NCc1ccc(Cl)c(Cl)c1)c1cc(C2CCCCN2C(=O)c2cccs2)on1 (centres undefined),·,·,-4.0,·,·,·,·,·,
Cc1ccc(S(=O)(=O)C2(C(=O)NC3CCCCC3)CC2)cc1,-6.9,15.6,15.8*,0.4,-7.5,·,0.4,0.9,
O=C(Nc1ccc(C(=O)OC[C@@H]2CCCN3CCCC[C@H]23)cc1)c1cccc(Br)c1,-1.5,-10.9,8.5*,-26.4,21.5,-7.5,10.4*,-1.4,
